Experimental data from different studies.

With `CCN(CC)CCCC(C)Nc1ccnc2cc(Cl)ccc12` (stereo not drawn) the inhibition was 54.8% (Dengue virus; viral replication, inhibitor; BHK-21, DENV2; 50 µM, 24 h, replicon).
For `CC[C@H](C)[C@H]1C(=O)N2CCC[C@H]2C(=O)O[C@H](C(C)(C)C)C[C@@H](C)C[C@H](O)[C@H](C)C2=N[C@@H](CCC(=O)N[C@@H](Cc3ccc(OC)cc3)C(=O)N(C)[C@@H](C)C(=O)N1C)CS2`, the IC50 was 3.3 nM (Dengue virus; viral replication; Huh7.5; 24 h).
`Nc1ncn([C@@H]2O[C@H](CO)[C@@H](O)[C@H]2O)c(=O)n1` has an inhibition of 86% (Zaire ebolavirus; viral replication, inhibitor; Vero C1008; 50 µM, 72 h).
`c1ccc([C@@H]2C[C@H]2NC2CCNCC2)cc1` gave an EC50 of 0.91 nM (MOLM-13; cell growth or viability, resazurin; 96 h).
`CC1=C(O)C(=O)C=C2C1=CC=C1[C@@]2(C)CC[C@@]2(C)[C@@H]3C[C@](C)(C(=O)OCCCn4cc(C=O)c5ccccc54)CC[C@]3(C)CC[C@]12C` has an IC50 of 770 nM (Bel-7402; cell growth or viability, MTT; 48 h).
The IC50 of `Cc1cccc(-n2ncc(Cl)c(Cl)c2=O)c1` is reported as 210 nM (NCI-H23; cell growth or viability, resazurin; 96 h).
The inhibition of `Nc1ncnc2c([C@@H]3N[C@H](CO)[C@@H](O)[C@H]3O)c[nH]c12` is reported as 11% (Dengue virus; viral replication; Vero 76, DENV2; 3 µM).
With `CC1=C(O)C(=O)C=C2C1=CC=C1[C@@]2(C)CC[C@@]2(C)[C@@H]3C[C@](C)(C(=O)O)CC[C@]3(C)CC[C@]12C` the IC50 was 790 nM (Bel-7402; cell growth or viability, MTT; 48 h).
`CCN(CC)CCNc1ccc(C)c2sc3ccccc3c(=O)c12` gave an IC50 of 3270 nM (Zaire ebolavirus; viral replication, inhibitor; HeLa).
`CCN(CC)Cc1cc(Nc2ccnc3cc(Cl)ccc23)ccc1O` has an IC50 of 2130 nM (Zaire ebolavirus; viral replication, inhibitor; Huh-7; 24 h).
With `CC(C)(N)CNC(=O)C[C@H]1CC[C@]2(CC1)OO[C@]1(O2)C2CC3CC(C2)CC1C3` the IC50 was 4530 nM (Zaire ebolavirus; viral replication, inhibitor; HeLa).
For `CCN(CC)Cc1cc(Nc2ccnc3cc(Cl)ccc23)ccc1O`, the inhibition was 76.3% (Dengue virus; viral replication, inhibitor; BHK-21, DENV2; 50 µM, 24 h, replicon).
